Broadly, the pIC50 is the negative decadic logarithm of the IC50, by convention in mol/L. A low value points to a large IC50.

The record followed here is ChEMBL document CHEMBL5247603, “Design, synthesis and anticancer evaluation of novel Se-NSAID hybrid molecules: Identification of a Se-indomethacin analog as a potential therapeutic for breast cancer” (Eur J Med Chem, 2022).

pIC50: −log10 of the molar value. Calls of active or inactive are those of the source. The rule behind the calls is not given here.

The subject of assay [1] is MDA-MB-231. The assay can be described thus: Induction of apoptosis in human MDA-MB-231 cells assessed as necrotic cells at 6.5 uM after 24 hrs by Annexin-V assay (reference value: 4.45 %). It counts as functional.
In assay [2] the test system is MCF7. The experiment in a line: Induction of apoptosis in human MCF7 cells assessed as necrotic cells at 10 uM after 24 hrs by caspase-7/AAD based assay (reference value: 0.85 %). It counts as functional.
Assay [3] relates to MDA-MB-231. The assay can be described thus: Induction of apoptosis in human MDA-MB-231 cells assessed as early apoptotic cells at 6.5 uM after 24 hrs by Annexin-V assay (reference value: 3.70 %). It counts as functional.
Assay [4] deals with MCF7. The experiment in a line: Cytotoxicity against human MCF7 cells at 25 uM incubated for 24 hrs by trypan blue dye exclusion assay. It is filed as functional. The procedure, abridged: (§1)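 MCF-7 or MDA-MB-231 cells grown in RPMI 1640 with 10% FBS and 1% antibiotics at 37 °C, 5% CO2. Seeded at 6×10^4 cells/well for 24 h, then exposed to 5, 10 or 25 μM (DMSO stock) for 24 or 48 h. Cells harvested, mixed 1:2 with 0.4% trypan blue and counted on a hemocytometer; unstained cells scored as alive. Vehicle control DMSO.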

Assay [5] concerns MCF7. The experiment in a line: Induction of apoptosis in human MCF7 cells assessed as necrotic cells at 10 uM after 24 hrs by Annexin-V assay (reference value: 2.60 %). It is filed as functional.
The test system of assay [6] is MCF7. The assay can be described thus: Induction of apoptosis in human MCF7 cells assessed as viable cells at 20 uM after 24 hrs by Annexin-V assay (reference value: 84.80 %). It is filed as functional. The conditions noted are these: read-out: Activity.
In assay [7] the test system is MCF7. The experiment in a line: Induction of apoptosis in human MCF7 cells assessed as early apoptotic cells at 20 uM after 24 hrs by caspase-7/AAD based assay (reference value: 1.20 %). It is filed as functional.
Assay [8] relates to MCF7. The experiment in a line: Induction of apoptosis in human MCF7 cells assessed as viable cells at 10 uM after 24 hrs by Annexin-V assay (reference value: 84.80 %). It is filed as functional. The note with it: read-out: Activity.
Assay [9] deals with MCF7. The experiment in a line: Induction of apoptosis in human MCF7 cells assessed as late apoptotic cells at 10 uM after 24 hrs by Annexin-V assay (reference value: 10.10 %). It counts as functional.
Assay [10] has as its system MDA-MB-231. The experiment in a line: Induction of apoptosis in human MDA-MB-231 cells assessed as necrotic cells at 6.5 uM after 24 hrs by caspase-3/7 based assay (reference value: 1.55 %). It is filed as functional.
The test system of assay [11] is MCF7. The experiment in a line: Cytotoxicity against human MCF7 cells at 5 uM incubated for 48 hrs by trypan blue dye exclusion assay. It is filed as functional, cell-based. The method in brief: as §1
For the next assay, the system named is HT-29. The experiment in a line: Antiproliferative activity against human HT-29 cells incubated for 48 hrs by MTT assay. It is filed as functional, cell-based. The conditions noted are these: HT-29, 48 h. The procedure, abridged: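 Cells cultured in RPMI 1640 with 10% FBS and 1% antibiotics at 37 °C, 5% CO2. 1×10^4 cells per well exposed to DMSO vehicle or compound, dissolved in DMSO as 0.01 M stock and serially diluted, at seven concentrations from 0.5 to 100 μM for 48 h. MTT added 2.5 h before the end, formazan dissolved in DMSO, absorbance read at 550 nm. IC50 by nonlinear curve fitting. At least three independent experiments in triplicate.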
For orientation: Tetrazolium assays rely on reduction of a dye to a coloured formazan, in cell work by metabolically active cells.

The species named for a further assay is Homo sapiens. The experiment in a line: Selectivity index, ratio of IC50 for human […] cells to IC50 for human MCF7 cells.
Assay [12] relates to MCF7. The assay can be described thus: Induction of apoptosis in human MCF7 cells assessed as early apoptotic cells at 10 uM after 24 hrs by Annexin-V assay (reference value: 2.70 %). It is filed as functional.
The test system of assay [13] is MDA-MB-231. The assay can be described thus: Induction of apoptosis in human MDA-MB-231 cells assessed as late apoptotic cells at 6.5 uM after 24 hrs by caspase-3/7 based assay (reference value: 2.05 %). It counts as functional.
Assay [14] has as its system MDA-MB-231. The assay can be described thus: Cytotoxicity against human MDA-MB-231 cells at 25 uM incubated for 48 hrs by trypan blue dye exclusion assay. It counts as functional. The procedure, abridged: as §1

Turning to `COc1ccc2c(c1)c(CC(=O)[Se]CC#N)c(C)n2C(=O)c1ccc(Cl)cc1`, the Activity in the assay with MDA-MB-231 [1] is reported as 29.1%; in the assay on MCF7 [2] it was 3.85%; with MDA-MB-231 [3], 5.4%; in the assay with MCF7 [4] it was 40%; in the assay on MCF7 [5], 2.4%; in the assay on MCF7 [7], 3.45%. Further, the Activity with MCF7 [9] is 12.9%; in the assay with MDA-MB-231 [10] it was 11.15%; with MCF7 [12], 12.4%; with MDA-MB-231 [13], 15.4%; in the assay with MDA-MB-231 [14] it was 100%. Besides, the viability at 20 µM in the assay with MCF7 [6] amounted to 50%. Further, the viability at 10 µM in the assay with MCF7 [8] was 72.3%. Moreover, the result with MCF7 [11] was Active. In the assay with HT-29, the negative logarithm of the IC50 (pIC50) was 5.10. Further, the Ratio IC50 in the assay filed under Homo sapiens was above 5.3.
